Results reported in ChEMBL document CHEMBL1154590, “Synthesis and evaluation of dimeric 1,2,3,4-tetrahydro-naphthalenylamine and indan-1-ylamine derivatives with mast cell-stabilising and anti-allergic activity” (2010).
The source made the active and inactive calls. The calls are words filed in the database; no cut-off is given here.

Assays:
Rattus norvegicus = experiment: Antiallergic activity in Wistar rat assessed as inhibition of ovalbumin-induced passive cutaneous anaphylaxis reaction at 3 mg/kg, iv treated after 48 hrs of ovalbumin challenge measured after 30 mins; format: functional
How it was run: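 Female Wistar rats were sensitised by intradermal antiserum (0.1 mL per site) against ovalbumin, raised in rats given ovalbumin with heat-killed Bordetella pertussis. Sites were excised at 30 min, digested in KOH overnight at 37 °C and extracted with H3PO4/acetone. Absorbance read at 620 nm; % inhibition reported.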

Mast cell [1] = experiment: Inhibition of 48/80-induced histamine release in Wistar rat peritoneal mast cells at 2 x 10^-5 M after 5 mins
Mast cell [2] = experiment: Inhibition of 48/80-induced histamine release in Wistar rat peritoneal mast cells at 2 x 10^-5 M after 5 mins; format: functional
Mast cell [3] = experiment: Inhibition of anti-IgE-induced histamine release in Brown Norway rat peritoneal mast cells at 2 x 10^-5 M
Mast cell [4] = experiment: Inhibition of 48/80-induced histamine release in Wistar rat peritoneal mast cells after 5 mins; format: functional
Mast cell [5] = experiment: Inhibition of A23187-induced histamine release in Wistar rat peritoneal mast cells; format: functional
How it was run: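 Rat peritoneal mast cells from female Wistar rats, in mast cell medium (MCM) buffer. Histamine release was elicited with A23187 at 1 µg ml-1. IC50 determined.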

Mast cell [6] = experiment: Inhibition of concanavalin A-induced histamine release in Wistar rat peritoneal mast cells; format: functional
How it was run: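 Female Wistar rat peritoneal mast cells, in mast cell medium (MCM) buffer. Concanavalin A at 20 µg ml-1 served as the degranulating stimulus. IC50 determined.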

Mast cell [7] = experiment: Inhibition of vancomycin-induced histamine release in Wistar rat peritoneal mast cells; format: functional
How it was run: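 Peritoneal mast cells from female Wistar rats, in Tyrodes buffer, challenged with vancomycin at 2.52 mg mL-1 to induce degranulation. IC50 determined.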

Mast cell [8] = experiment: Inhibition of anti-IgE-induced histamine release in Brown Norway rat peritoneal mast cells at 10^-5 M

Row | Compound | inhibition in vivo at 3 mg/kg (Rattus norvegicus) [%] | inhibition at 20 µM (Mast cell [1]) [%] | also measured
1 | C=CCN(C1CCc2ccccc2C1)C1CC(=O)c2ccccc21 (stereo unspecified) | 82 | 59 | –
2 | CN(C1CCC(=O)c2ccccc21)C1CC(=O)c2ccccc21 (stereo unspecified) | – | 61 | –
3 | COc1cc(CN(C2CCc3ccccc3C2)C2CC(=O)c3ccccc32)cc(OC)c1OC (stereo unspecified) | 70 | – | inhibition at 20 µM (Mast cell [2]): 40%
4 | COc1cccc2c1C(=O)CC2N(C)C1CCCc2ccccc21 (stereo unspecified) | – | – | inhibition at 20 µM (Mast cell [2]): 48%
5 | COc1ccc2c(c1)C(N(C)C1CC(=O)c3ccccc31)CCC2 (stereo unspecified) | – | 100 | –
6 | CN(C1CCc2ccccc21)C1CCC(=O)c2ccccc21 (stereo unspecified) | – | 14 | inhibition (Rattus norvegicus): inactive
7 | COc1ccc2c(c1)C(N(C)C1CCCc3ccccc31)CC2=O (stereo unspecified) | 62 | – | inhibition at 20 µM (Mast cell [2]): 55%
8 | CN(C1CCc2ccccc2C1)C1CC(=O)c2ccccc21 (stereo unspecified) | 98 | 76 | inhibition at 20 µM (Mast cell [3]): 95%
9 | CN(C1CCCc2ccccc21)C1CC(=O)c2ccccc21 (stereo unspecified) | 13 | 93 | IC50 (Mast cell [4]): 1.5 µM; IC50 (Mast cell [5]): 2 µM; IC50 (Mast cell [6]): 0.7 µM; IC50 (Mast cell [7]): 4.7 µM; inhibition at 10 µM (Mast cell [8]): 68%
10 | CN(C1CCCc2ccccc21)C1CCC(=O)c2ccccc21 (stereo unspecified) | 29 | 99 | IC50 (Mast cell [5]): 38 µM; IC50 (Mast cell [6]): 2.4 µM
11 | CC(=O)N(C1CCCc2ccccc21)C1CC(=O)c2ccccc21 (stereo unspecified) | – | – | inhibition (Mast cell [2]): inactive
12 | O=C(O)c1cc(=O)c2c(OCC(O)COc3cccc4oc(C(=O)O)cc(=O)c34)cccc2o1 [CROMOLYN SODIUM] | 99 | 10 | –
13 | O=C1CC(N(Cc2ccccc2)C2CCc3ccccc3C2)c2ccccc21 (stereo unspecified) | 79 | 67 | –
14 | Cc1ccc(CN(C2CCc3ccccc3C2)C2CC(=O)c3ccccc32)cc1 (stereo unspecified) | 73 | 68 | –
15 | CN(C1CCOc2ccccc21)C1CC(=O)c2ccccc21 (stereo unspecified) | – | 100 | –
16 | CN(C1CCCc2ccccc21)C1CCCc2ccccc21 (stereo unspecified) | – | – | inhibition (Mast cell [2]): inactive
17 | C=CCN(C1CCCc2ccccc21)C1CC(=O)c2ccccc21 (stereo unspecified) | 72 | 92 | –
